Legend:
[1] = target: T1, MAO B (monoamine oxidase B) (Rattus norvegicus, UniProt P19643); test: (§1) Inhibitory activity against monoamine oxidase B (MAO B) from rat brain using a radiometric procedure with [14C]phenylethylamine at 1 uM; details: rat brain monoamine oxidase B preparation, probe [14C]phenylethylamine
T1 sequence (P19643 whole entry): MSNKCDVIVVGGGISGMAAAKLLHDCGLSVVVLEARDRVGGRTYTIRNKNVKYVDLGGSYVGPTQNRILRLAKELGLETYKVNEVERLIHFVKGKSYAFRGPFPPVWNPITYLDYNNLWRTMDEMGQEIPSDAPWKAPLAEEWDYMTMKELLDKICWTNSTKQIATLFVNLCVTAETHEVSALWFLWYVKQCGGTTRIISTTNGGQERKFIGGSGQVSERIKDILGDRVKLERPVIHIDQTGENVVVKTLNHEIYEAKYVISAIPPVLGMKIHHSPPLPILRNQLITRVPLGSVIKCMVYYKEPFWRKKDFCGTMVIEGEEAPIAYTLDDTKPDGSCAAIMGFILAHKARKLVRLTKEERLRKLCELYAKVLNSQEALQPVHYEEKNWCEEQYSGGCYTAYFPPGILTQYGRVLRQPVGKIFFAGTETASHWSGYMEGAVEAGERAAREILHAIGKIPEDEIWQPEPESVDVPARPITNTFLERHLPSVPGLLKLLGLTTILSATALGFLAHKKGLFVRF
In short: (§2)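 Rat brain mitochondrial MAO extract was preincubated ± inhibitor for 15 min at 37 °C in 50 mM potassium phosphate, pH 7.4. […] Pargyline (2 mM) defined blanks. Acid stop, ethyl acetate/toluene extraction and scintillation counting followed. Triplicate means gave % inhibition, and IC50 was extrapolated from % inhibition vs log concentration plots.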

[2] = target: T2, MAO A (monoamine oxidase A) (Rattus norvegicus, UniProt P21396); test: (§3) Inhibitory activity against monoamine oxidase A (MAO A) from rat brain using a radiometric procedure with [3H]5-HT at 1 uM; details: rat brain monoamine oxidase A preparation, probe [3H]5-HT
T2 sequence (P21396 whole entry): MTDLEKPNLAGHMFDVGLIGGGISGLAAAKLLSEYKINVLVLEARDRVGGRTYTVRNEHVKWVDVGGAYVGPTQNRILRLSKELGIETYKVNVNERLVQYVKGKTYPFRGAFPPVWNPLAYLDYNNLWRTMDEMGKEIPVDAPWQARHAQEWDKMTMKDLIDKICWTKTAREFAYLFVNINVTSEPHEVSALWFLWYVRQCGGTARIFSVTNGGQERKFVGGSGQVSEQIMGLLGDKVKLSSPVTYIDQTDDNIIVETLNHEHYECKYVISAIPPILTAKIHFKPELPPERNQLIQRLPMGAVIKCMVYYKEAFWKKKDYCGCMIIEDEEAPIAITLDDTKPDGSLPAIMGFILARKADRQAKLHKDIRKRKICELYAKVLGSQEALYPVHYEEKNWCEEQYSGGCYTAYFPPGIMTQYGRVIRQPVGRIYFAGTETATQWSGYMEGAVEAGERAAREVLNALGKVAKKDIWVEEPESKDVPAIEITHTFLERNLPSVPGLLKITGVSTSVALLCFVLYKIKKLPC
In short: (§4)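 Rat brain mitochondrial MAO extract was preincubated with or without inhibitor for 15 min at 37 °C in 50 mM potassium phosphate, pH 7.4. […] Blanks contained 2 mM pargyline. Reactions were stopped with HCl, products extracted into ethyl acetate/toluene and counted by scintillation. Triplicates were averaged as % inhibition, and IC50 was taken from % inhibition vs log concentration.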

[3] = target: T3, Amine oxidase [flavin-containing] A (Rattus norvegicus, UniProt P21396); test: Inhibitory activity against monoamine oxidase A (MAO A) from rat brain using a radiometric procedure with [3H]5-HT; in short: as §4
T3 sequence (P21396 whole entry): T2 sequence (P21396 whole entry)

[4] = target: T1, MAO B (monoamine oxidase B); test: Inhibitory activity against monoamine oxidase B (MAO B) from rat brain using a radiometric procedure with [14C]- phenethylamine at 10 uM; details: rat brain monoamine oxidase B preparation, probe [14C]-phenethylamine; in short: as §2
[5] = target: T2, MAO A (monoamine oxidase A); test: Inhibitory activity against monoamine oxidase A (MAO A) from rat brain using a radiometric procedure with [3H]- serotonin at 10 uM; details: rat brain monoamine oxidase A preparation, probe [3H]-serotonin; in short: as §4
[6] = target: T2, MAO A (monoamine oxidase A); test: (§5) Inhibitory activity against monoamine oxidase A (MAO A) from rat brain using a radiometric procedure with [3H]5-HT at 10 uM; details: rat brain monoamine oxidase A preparation, probe [3H]5-HT; in short: as §4
[7] = target: T1, MAO B (monoamine oxidase B); test: (§6) Inhibitory activity against monoamine oxidase B (MAO B) from rat brain using a radiometric procedure with [14C]phenylethylamine at 10 uM; details: rat brain monoamine oxidase B preparation, probe [14C]phenylethylamine; in short: as §2
[8] = target: T1, MAO B (monoamine oxidase B); test: Inhibitory activity against monoamine oxidase B (MAO B) from rat brain using a radiometric procedure with [14C]- phenethylamine atb 10 uM; details: rat brain monoamine oxidase B preparation, probe [14C]-phenethylamine
In short: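 Rat brain mitochondrial MAO extract preincubated ± inhibitor 15 min at 37 °C in 50 mM potassium phosphate pH 7.4. […] Blanks contained 2 mM pargyline. Stopped with HCl, products extracted into ethyl acetate/toluene, scintillation counted. Triplicates. IC50 from mean % inhibition vs log concentration plot.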

[9] = target: T3, Amine oxidase [flavin-containing] A; test: Inhibitory activity against monoamine oxidase A (MAO A) from rat brain using a radiometric procedure with [3H]- serotonin.; in short: as §4
[10] = target: T1, MAO B (monoamine oxidase B); test: Inhibitory activity against monoamine oxidase B (MAO B) from rat brain using a radiometric procedure with [14C]- phenethylamine at 1 uM; details: rat brain monoamine oxidase B preparation, probe [14C]-phenethylamine; in short: as §2
[11] = target: T2, MAO A (monoamine oxidase A); test: Inhibitory activity against monoamine oxidase A (MAO A) from rat brain using a radiometric procedure with [3H]- serotonin at 1 uM; details: rat brain monoamine oxidase A preparation, probe [3H]-serotonin; in short: as §4
[12] = target: T4, Amine oxidase [flavin-containing] B (Rattus norvegicus, UniProt P19643); test: as §1; in short: as §2
T4 sequence (P19643 whole entry): T1 sequence (P19643 whole entry)

[13] = target: T3, Amine oxidase [flavin-containing] A; test: as §3; in short: as §4
[14] = target: T2, MAO A (monoamine oxidase A); test: Inhibitory activity against monoamine oxidase A (MAO A) from rat brain using a radiometric procedure with [3H]- serotonin at 0.1 uM; details: rat brain monoamine oxidase A preparation, probe [3H]-serotonin; in short: as §4
[15] = target: T1, MAO B (monoamine oxidase B); test: Inhibitory activity against monoamine oxidase B (MAO B) from rat brain using a radiometric procedure with [14C]- phenethylamine at 0.1 uM; details: rat brain monoamine oxidase B preparation, probe [14C]-phenethylamine; in short: as §2
[16] = target: T4, Amine oxidase [flavin-containing] B; test: Inhibitory activity against monoamine oxidase B (MAO B) from rat brain using a radiometric procedure with [14C]- phenethylamine at<10 uM; in short: as §2
[17] = target: T3, Amine oxidase [flavin-containing] A; test: as §5; in short: as §4
[18] = target: T4, Amine oxidase [flavin-containing] B; test: as §6; in short: as §2

Q: What does the source list for `NC(=O)Nc1ccc2c(c1)[nH]c1ccccc12`?
A: inhibition at 1 µM [1]: 26%; inhibition [2]: 74%

Q: What does the source list for `CC(=O)Nc1ccc2c(c1)S(=O)(=O)c1ccccc1C2`?
A: inhibition at 1 µM [1]: 49%; inhibition [2]: 17%

Q: Which inhibition [2] does the source give for `CNc1ccc2c(c1)-c1ccccc1S2(=O)=O` here?
A: 34%

Q: How did the IC50 [3] turn out when `CC(=O)Nc1ccc2c(c1)C(=O)c1cc([N+](=O)[O-])ccc1-2` was run?
A: 1300 nM

Q: With `CC(=O)Nc1ccc(Nc2ccccc2)c(NC(C)=O)c1` as the compound, how does the inhibition at 10 µM [4] read?
A: 4%

Q: What about the inhibition at 10 µM [5] of the same compound?
A: 4%

Q: How did the inhibition at 1 µM [1] turn out when `CC(=O)Nc1ccc2c(c1)S(=O)(=O)c1ccccc1N2C` was run?
A: 18%

Q: What about the inhibition [2] of the same compound?
A: 60%

Q: `CC(=O)NCCc1ccc2c(c1)c1ccccc1n2C` was tested. Which inhibition at 1 µM [1] did it give?
A: 0%

Q: What about the inhibition [2] of the same compound?
A: 50%

Q: What does the source list for `NC(=O)Nc1ccccc1-c1ccccc1`?
A: inhibition [6]: 22%; inhibition at 10 uM [7]: 13%

Q: What does the source list for `CC(=O)Nc1ccc2c(c1)-c1ccccc1S2(=O)=O`?
A: inhibition at 1 µM [1]: 13%; IC50 [3]: 260 nM

Q: Which inhibition at 10 µM [4] does the source give for `CC(=O)Nc1ccc2[nH]c3ccccc3c2c1` here?
A: 37%

Q: With `CC(=O)Nc1ccc2c3c([nH]c2c1)CCCC3` as the compound, how does the inhibition at 1 µM [1] read?
A: 0%

Q: What about the inhibition [2] of the same compound?
A: 35%

Q: `CC(=O)Nc1ccc2c(c1)COCO2` was tested. Which inhibition [6] did it give?
A: 42%

Q: And the inhibition at 10 uM [7]?
A: 22%

Q: For `CC(=O)Nc1ccc2c(c1)C(=O)c1ccccc1-2`, which inhibition at 1 µM [1] is on record?
A: 3%

Q: What about the IC50 [3] of the same compound?
A: 40 nM

Q: `CC(=O)Nc1ccc2c(c1)[nH]c1ccccc12` was tested. Which inhibition at 10 uM [8] did it give?
A: 38%

Q: What about the IC50 [9] of the same compound?
A: 43 nM

Q: Which IC50 [3] does the source give for `O=CNc1ccc2c(c1)[nH]c1ccccc12` here?
A: 1100 nM

Q: With `CC(=O)Nc1ccc2c3c([nH]c2c1)CCC(C)(C=O)C3` (stereo unspecified) as the compound, how does the inhibition at 1 µM [10] read?
A: 11%

Q: What about the inhibition at 1 µM [11] of the same compound?
A: 0%

Q: `CC(=O)Nc1ccc2[nH]c(C)c(C)c2c1` was tested. Which inhibition [12] did it give?
A: 42%

Q: And the inhibition [13]?
A: < 1%

Q: With `CC(=O)Nc1ccc2c(c1)oc1ccccc12` as the compound, how does the IC50 [3] read?
A: 300 nM

Q: With `CC(=O)Nc1ccc2oc(=O)c3ccccc3c2c1` as the compound, how does the inhibition at 0.1 uM [14] read?
A: 10%

Q: And the inhibition at 0.1 µM [15]?
A: 23%

Q: Which results are given for `CC(=O)Nc1ccc2[nH]c(=O)c3ccccc3c2c1`?
A: inhibition at 1 µM [1]: 11%; inhibition [2]: 0%

Q: Which inhibition at 10 µM [5] does the source give for `CC(=O)Nc1cccc(Nc2ccccc2)c1` here?
A: 44%

Q: With `CC(=O)Nc1cc2ccccc2oc1=O` as the compound, how does the inhibition [16] read?
A: 53%

Q: And the inhibition at 1 µM [11]?
A: 5%

Q: For `CC(=O)Nc1ccc2c(c1)S(=O)(=O)c1cc(NC(C)=O)ccc1N2C`, which inhibition [12] is on record?
A: 7%

Q: What about the inhibition [13] of the same compound?
A: 2%

Q: Which results are given for `CC(=O)Nc1nc2ccccc2[nH]1`?
A: inhibition [6]: 8%; inhibition at 10 uM [7]: -2%

Q: With `CC(=O)Nc1ccc2c(c1)S(=O)(=O)c1ccccc1N2` as the compound, how does the inhibition [17] read?
A: 74%

Q: And the inhibition [18]?
A: 22%

Q: How did the inhibition at 1 µM [1] turn out when `CC(=O)Nc1ccc2c(c1)C(=O)c1ccccc1S2(=O)=O` was run?
A: 39%

Q: And the IC50 [3]?
A: 120 nM

Q: With `Nc1ccc2c(c1)-c1ccccc1S2(=O)=O` as the compound, how does the IC50 [3] read?
A: 1000 nM

Q: What does the source list for `CC(=O)Nc1ccc2c(c1)S(=O)(=O)c1ccccc1C2=O`?
A: inhibition at 1 µM [1]: -1%; IC50 [3]: 60 nM

Q: For `CC(=O)Nc1ccc2c(c1)oc(=O)c1ccccc12`, which inhibition at 1 µM [10] is on record?
A: 8%

Q: And the IC50 [9]?
A: 40 nM
